Screening results (PubChem)
HUVEC inhibit: human endothelial cell proliferation inhibition; 1.1% of 86,000 active; viability, % at 10 µM (by protocol); HUVEC proliferation, CellTiter-Glo luminescence, 72 h; hits give low values;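 active = viability at or below 30%; inactive = viability above 30%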;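 note: 100% = median luminescence of DMSO-only cell control wells on each plate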
ERb coact inh: blocks coactivator binding to human estrogen receptor beta | Q92731 | inhibition, % at 25.6 µM | 1.3% of 86,000 active | TR-FRET ER-beta LBD / SRC1-Cy5 peptide binding; receptor agonist-loaded with 1 µM estradiol | AID 633;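 active = compounds whose percent inhibition of the receptor-coactivator binding signal exceeds about 50% in the single-dose screen, limit read from the data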;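 note: 0% = receptor plus peptide wells without compound and 100% = peptide-only wells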
Target sequence (Q92731 whole entry, looked up, the tested form may be a part): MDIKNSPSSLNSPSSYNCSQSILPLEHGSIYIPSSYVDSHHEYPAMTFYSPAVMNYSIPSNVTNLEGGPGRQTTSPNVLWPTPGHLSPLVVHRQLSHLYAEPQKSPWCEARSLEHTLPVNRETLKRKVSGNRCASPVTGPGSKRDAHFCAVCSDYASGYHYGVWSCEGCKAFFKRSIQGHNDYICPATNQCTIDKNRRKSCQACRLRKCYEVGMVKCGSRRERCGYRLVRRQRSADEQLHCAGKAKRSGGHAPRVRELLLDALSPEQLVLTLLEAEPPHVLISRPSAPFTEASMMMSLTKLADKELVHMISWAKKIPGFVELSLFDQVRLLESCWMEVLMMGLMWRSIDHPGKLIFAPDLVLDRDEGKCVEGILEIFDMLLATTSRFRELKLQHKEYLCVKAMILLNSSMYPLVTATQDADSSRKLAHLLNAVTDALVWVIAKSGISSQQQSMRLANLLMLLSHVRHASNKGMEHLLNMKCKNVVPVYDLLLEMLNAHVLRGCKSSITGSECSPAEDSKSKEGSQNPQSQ
H69AR growth 86K: growth inhibitors of human H69AR lung tumor cells; H69AR lung tumor viability, ATP luminescence, 72 h; hits give low values; viability, % at 10 µM; 6% of 85,000 active;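 active = viability at or below 40%; inactive = viability above 40%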;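 note: multidrug resistant small cell line overexpressing MRP-1 efflux transporter; 100% = mean luminescence of untreated control wells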
ERa coact inh: blocks coactivator binding to human estrogen receptor alpha | TR-FRET ER-alpha LBD / SRC-1 peptide, estradiol-bound | inhibition, % at 25.6 µM | 1.7% of 86,000 active | AID 629 | P03372; in the data active = inhibition above about 50%;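 note: 0% = receptor plus peptide control and 100% = peptide only without receptor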
ERa SRC1 pot: enhances coactivator binding to human estrogen receptor alpha | coactivator binding (% of control), % at 25.6 µM | TR-FRET ERalpha-LBD/SRC-Cy5 coactivator binding, 2 h; 100 = basal binding, no effect | AID 639 | 1.3% of 86,000 active; in the data active = activity above about 200%;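 note: binding measured in presence of low estradiol as agonist stimulus; 0% = peptide alone without receptor and 100% = receptor with peptide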
Fibroblast inh: blocks proliferation of human lung fibroblasts. LL 47 human lung fibroblast viability, ATP luminescence; hits give low values. 1.1% of 85,000 active. AID 719. viability, % at 10 µM;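 active = viability at or below 50% in the single dose screen; inactive = viability above 50%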;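 note: compound exposure lasted 72 h before the ATP readout; 100% = median luminescence of untreated cell-only wells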
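Test system: LL 47 human lung fibroblasts / Incubation: 72 h compound exposure at 37 °C after overnight plating / Technique: luminescent ATP detection, CellTiter-Glo / Compound dosing: 0.1% DMSO in all compound wells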
An asterisk follows results filed as active; [ ] = dose if it differs, or a comment. An excerpt weighted towards active compounds, which were near 9.2% of everything screened.

How did COc1ccc(CN2CC(C(=O)NCc3cccc(OC)c3)CC2=O)cc1 (configuration not stated) do in these assays?
HUVEC inhibit: 95; ERb coact inh: -2; H69AR growth 86K: 93; ERa coact inh: 9; ERa SRC1 pot: 127; Fibroblast inh: 100

How did CS(=O)(=O)N(CC(=O)Nc1ccccc1C(=O)NCc1ccco1)c1ccc2c(c1)OCCO2 do in these assays?
HUVEC inhibit: 83; ERb coact inh: -7; H69AR growth 86K: 26*; ERa coact inh: 38; ERa SRC1 pot: 102; Fibroblast inh: 86

How did COc1ccc(OC)c(N=C(C)C2=C(O)COC2=O)c1 do in these assays?
HUVEC inhibit: 86; ERb coact inh: 1; H69AR growth 86K: 22*; ERa coact inh: 1; ERa SRC1 pot: 85; Fibroblast inh: 89

Results for CCCCn1ccnc1C(=O)c1cccc(S(=O)(=O)N2CC(C)CC(C)C2)c1 (configuration not stated) ?
HUVEC inhibit: 115; ERb coact inh: -8; H69AR growth 86K: 66; ERa coact inh: 5; ERa SRC1 pot: 90; Fibroblast inh: 101

Results for CCCN(CCC)CCNC(=O)C1CCN(Cc2nc(-c3ccc(Cl)cc3)oc2C)CC1 ?
HUVEC inhibit: 9.9*; ERb coact inh: -6; H69AR growth 86K: 59; ERa coact inh: -8; ERa SRC1 pot: 144; Fibroblast inh: 36*

What do the screens show for `Cc1cc(C(=O)Nc2sc3c(c2C#N)CCC(C)C3)cs1` (configuration not stated)?
HUVEC inhibit: 103; ERb coact inh: 6; H69AR growth 86K: 19*; ERa coact inh: 8; ERa SRC1 pot: 152; Fibroblast inh: 110

What do the screens show for `Cc1cccc(OCC(=O)Nc2ccc(N3CCCC3)cc2)c1C`?
HUVEC inhibit: 101; ERb coact inh: 59*[fluorescence artefact?]; H69AR growth 86K: 89; ERa coact inh: 95*[fluorescence artefact?]; ERa SRC1 pot: 6; Fibroblast inh: 99

Results for CCC(Oc1ccccc1)C(=O)N1CCN(C(=O)C(CC)Oc2ccccc2)CC1 (configuration not stated) ?
HUVEC inhibit: 102; ERb coact inh: -4; H69AR growth 86K: 81; ERa coact inh: 0; ERa SRC1 pot: 102; Fibroblast inh: 94

Results for COc1ccccc1-c1c(C)nn2c(C)cc(C)nc12 ?
HUVEC inhibit: 96; ERb coact inh: 2; H69AR growth 86K: 103; ERa coact inh: -2; ERa SRC1 pot: 91; Fibroblast inh: 98

How did CC1(C)Cc2c(ccc3ccccc23)C(c2cc3ccccc3oc2=O)=N1 do in these assays?
HUVEC inhibit: 55; ERb coact inh: 18; H69AR growth 86K: 101; ERa coact inh: 60*[fluorescence artefact?]; ERa SRC1 pot: 73; Fibroblast inh: 80

Results for Fc1ccccc1CSc1ncnc2c1oc1ccccc12 ?
HUVEC inhibit: 88; ERb coact inh: 31; H69AR growth 86K: 96; ERa coact inh: 28; ERa SRC1 pot: 213*[fluorescence artefact?]; Fibroblast inh: 104

Results for Cc1nn(C)c(C)c1S(=O)(=O)N(CC(=O)N1CCc2ccccc2C1)c1ccc(C(C)C)cc1 ?
HUVEC inhibit: 94; ERb coact inh: 0; H69AR growth 86K: 76; ERa coact inh: -4; ERa SRC1 pot: 111; Fibroblast inh: 98

What do the screens show for `CC(Oc1ccccc1)C(=O)Nc1ccc(S(=O)(=O)N2CCOCC2)cc1` (configuration not stated)?
HUVEC inhibit: 100; ERb coact inh: 1; H69AR growth 86K: 78; ERa coact inh: -6; ERa SRC1 pot: 113

Results for CC(OC(=O)c1cccs1)C(=O)NCC1CCCO1 (configuration not stated) ?
HUVEC inhibit: 90; ERb coact inh: 2; H69AR growth 86K: 87; ERa coact inh: 7; ERa SRC1 pot: 131; Fibroblast inh: 97

Results for CCCCOc1ccccc1C(=O)NCC(=O)O ?
HUVEC inhibit: 96; ERb coact inh: -1; H69AR growth 86K: 96; ERa coact inh: -2; ERa SRC1 pot: 95; Fibroblast inh: 110

Results for CC1CCc2c(sc3nc(SCC(=O)NCc4ccco4)nc(N)c23)C1 (configuration not stated) ?
HUVEC inhibit: 65; ERb coact inh: 16; H69AR growth 86K: 35*; ERa coact inh: 13; ERa SRC1 pot: 86; Fibroblast inh: 85

What do the screens show for `C=CCn1c(SCc2c(C)noc2C)nc2ccccc2c1=O`?
HUVEC inhibit: 46; ERb coact inh: -11; H69AR growth 86K: 20*; ERa coact inh: 4; ERa SRC1 pot: 95; Fibroblast inh: 43*
